# Bioassay records from PubChem BioAssay.
# Compounds with a hit are over-represented: about 1.9% of the library has one in this group of screens.
# NPY-Y2 antag: blocks the human neuropeptide Y Y2 receptor | NPY-Y2 expressing cells, antagonist mode | inhibition, % at 2.7 µM | actives 0.99% (n = 140,000) | AID 793; in the data active = inhibition above about 17%;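 also: 0% = vehicle with agonist challenge and 100% = reference antagonist with challenge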
# Target sequence (P49146 whole entry, looked up): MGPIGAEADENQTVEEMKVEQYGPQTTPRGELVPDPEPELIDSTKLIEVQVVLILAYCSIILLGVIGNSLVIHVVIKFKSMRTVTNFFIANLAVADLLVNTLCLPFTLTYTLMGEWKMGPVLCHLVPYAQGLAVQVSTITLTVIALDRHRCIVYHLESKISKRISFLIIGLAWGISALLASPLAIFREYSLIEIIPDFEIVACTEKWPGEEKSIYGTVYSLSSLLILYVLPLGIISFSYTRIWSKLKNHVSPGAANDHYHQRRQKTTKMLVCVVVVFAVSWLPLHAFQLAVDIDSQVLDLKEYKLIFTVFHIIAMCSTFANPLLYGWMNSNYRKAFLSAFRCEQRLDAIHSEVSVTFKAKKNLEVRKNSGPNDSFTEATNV
# NPY Y1 blocker: NPY-Y1 (human) receptor antagonism | P25929 | HEK293-CNG Y1 cells, membrane potential fluorescence; NPY at EC95, then isoproterenol | inhibition, % at 3.6 µM | actives 1% (n = 200,000) | AID 1040;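 active = inhibition above the campaign mean inhibition of all tested compounds plus 3 SD, cut at about 20% in these data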;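 also: 0% = DMSO wells given NPY plus isoproterenol and 100% = isoproterenol alone without NPY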
#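 Material: HEK293 Y1/CNG channel cell line | Also added: NPY (25 nM), isoproterenol (1 µM), Ro 20-1724 (25 µM) | Compound: One concentration, 3.6 µM, in 0.4% DMSO | Schedule: 3 h dye uptake, 1 h room-temperature compound, 45 min post-isoproterenol | Signal: Membrane-potential fluorescent dye readout | Read-out: % inhibition of NPY effect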
# NPY-Y2 PAM-ag: potentiators or agonists of human neuropeptide Y receptor Y2; cells expressing NPY-Y2, potentiator/agonist read-out; activation, % at 3.6 µM; actives 0.45% (n = 220,000); in the data active = activation above about 27%;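 also: cells stimulated with NPY near EC25 plus isoproterenol at EC100; 0% = vehicle plus submaximal agonist and 100% = vehicle plus saturating agonist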
# NPY-Y1 PAM-ag: potentiators or agonists of human neuropeptide Y receptor Y1; P25929; NPY-Y1 expressing cells, potentiator/agonist activation; activation, % at 3.6 µM; actives 0.37% (n = 220,000); in the data active = activation above about 33%, passing the limit was not always enough;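 also: cells stimulated with NPY at EC10 then isoproterenol at EC100; 0% = low agonist plus stimulus and 100% = saturating agonist plus stimulus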
# Numbers without * were called inactive; nt = not tested or not shown.
SMILES,NPY-Y2 antag,NPY Y1 blocker,NPY-Y2 PAM-ag,NPY-Y1 PAM-ag
CN(C)S(=O)(=O)c1ccc(-c2csc(N/N=C/c3ccc(O)cc3)n2)cc1,nt,nt,-9,24
COc1ccc(N(C)S(=O)(=O)c2cccc(C(=O)NC3CCCC3)c2)cc1,nt,20,-27,-4
Cn1c(=O)c2c(nc(CN3CCN(c4cccc(Cl)c4)CC3)n2CCc2ccccc2)n(C)c1=O,17*,18,-20,-56
CC(Sc1nc(NCc2ccccc2)nc(N(C)C)n1)C(=O)Nc1ccccc1 (stereo not given),12,17,-41,-41
CC(C)Cc1nc2oc3c(N4CCN(CCO)CC4)ncnc3c2c2c1CCCC2,17*,9,3,-10
O=S(=O)(c1ccc(F)cc1)N1CC2CCCN2c2ccc(C(F)(F)F)cc21 (stereo not given),-2,-7,44*,64*
Cc1ccnc(NC(c2ccncc2)c2c(C)[nH]c3ccccc23)c1 (stereo not given),3,5,-6,-2
CCOC(=O)c1c(-c2ccccc2)oc2ccc(O)c(CN3CCCC3)c12,23*,39*,-44,-43
CCCCN1C(=O)/C(=C/C=C2\Oc3ccccc3N2CC)SC1=S,nt,-2,-4,6
O=C(Nc1cccnc1)c1ccc(COc2ccccc2Cl)o1,0,-9,18,18
Cc1nc2sccn2c(=O)c1CCN1CCC(=C(c2ccccc2)c2ccc(F)cc2)CC1,44*,40*,-8,-92
CC1(C)Cc2nc(-c3ccccc3)nc(SCC(O)CO)c2CO1 (stereo not given),nt,nt,10,-7
Cc1ccc(S(=O)(=O)N2CCN(C)CC2)cc1-c1nnc2c3ccccc3c(C)nn12,40*,37*,-4,-40
CC1CC(=O)NN=C1c1ccc(NCCO)c([N+](=O)[O-])c1 (stereo not given),78*,78*,-46,-85
O=C(O)C(Cc1ccccc1)N1C(=O)/C(=C/c2cccc3ccccc23)SC1=S (stereo not given),20*,10,-22,-55
COc1ccccc1OCCC(=O)OCC(=O)c1c(N)n(C)c(=O)n(C)c1=O,nt,0,13,5
CCN(CC)S(=O)(=O)c1ccc(N2CCOCC2)c(NS(=O)(=O)c2ccc(C)c(C)c2)c1,1,-2,9,6
Cc1cc(CN(C)C(=O)c2cc(COc3ccc(F)cc3Cl)on2)n[nH]1,nt,-5,-12,-11
N/C(=N\OC(=O)/C=C/c1ccccc1Cl)c1ccncc1,nt,7,-15,-6
Cc1cc(=O)[nH]c(N/N=C/C(C)c2ccccc2)n1 (stereo not given),nt,nt,-23,-8
Cc1ccc(-n2ncc(C(=O)Nc3ccc(Cl)cc3)c2C2CCNCC2)cc1C,nt,20*,-18,-14
COc1ccccc1N1CCN(C(=O)CSc2nnc3n2C(C)(C)Cc2ccccc2-3)CC1,1,-11,75*,96*
CC(C)=CCN1CCN(Cc2cc(F)ccc2-n2nc(C)cc2C)CC1CCO (stereo not given),nt,17,-12,-15
Cc1ccccc1NC(=O)c1sc(NC(=O)COc2ccccc2)c(C#N)c1C,7,0,1,-28
Cc1cccc(-c2nc3ccccc3c(=O)n2NC(=O)/C=C/c2ccc([N+](=O)[O-])cc2)c1,105*,80*,-20,-90
SMILES,NPY-Y2 antag,NPY Y1 blocker,NPY-Y2 PAM-ag,NPY-Y1 PAM-ag
CCOc1ccc(C2CC(c3ccccc3C)n3ncnc3N2)cc1 (stereo not given),24*,21*,-12,-13
Cc1ccc(S(=O)(=O)N2CC3CCCN3c3ccc(C(F)(F)F)cc32)cc1 (stereo not given),0,-7,28*,18
CCCn1c(N)cc(=O)n(CCC)c1=O,nt,1,9,-5
CCOC(=O)c1ccc(CSc2nnc(N)s2)cc1,-1,-6,2,-2
O=C(Nc1ccc(C#Cc2ccccc2)cc1)C1CC1,-3,-6,38*,78*
COc1ccccc1N=c1oc2cc(O)ccc2cc1C(=O)NCC1CCCO1 (stereo not given),21*,24*,0,-19
O=C(C1CC1)N1N=C(C2CCCCC2)CC1(O)C(F)(F)F (stereo not given),nt,1,-3,11
Cc1ccc(Cn2c(=N)n(CC(O)c3ccco3)c3ccccc32)cc1 (stereo not given),23*,17,-16,-21
c1ccc(C[n+]2cccc3c4ccccc4ccc32)cc1,13,-5,36*,13
CC(C)Cn1c(N)c(C(=O)COC(=O)CCc2nc3ccccc3s2)c(=O)n(C)c1=O,nt,20*,26,1
COc1ccc(OC)c(CN2CCC(CO)(CCOc3ccccc3)CC2)c1,nt,11,-49,-39
Cc1ccc(-n2ncc(C(=O)Nc3cc(Cl)ccc3Cl)c2C2CCNCC2)cc1,nt,10,-3,-5
COc1ccc2nc(NC(=O)CN(c3ccc(C)cc3)S(=O)(=O)c3c(C)nn(C)c3C)sc2c1,-9,-14,45*,55*
CC(NS(=O)(=O)c1cccc(Cl)c1)C(=O)Nc1ccc(-c2nc3ccccc3s2)cc1 (stereo not given),-3,-10,20,55*
COC(=O)c1c(NC(=O)CN2CCN(Cc3ccc4c(c3)OCO4)CC2)sc(C)c1C,38*,48*,-51,-95
COC(=O)N(NC(=O)C(O)(c1ccccc1)c1ccccc1)c1ccccc1,22*,33*,-11,-37
CC(=O)Nc1ccc(OS(=O)(=O)c2c(C)cc(C)cc2C)cc1,nt,5,-6,2
COc1ccc(C)cc1NS(=O)(=O)c1ccc(NC(=O)CN(c2cc([N+](=O)[O-])ccc2C)S(C)(=O)=O)cc1,-3,-9,27*,40*
COC(=O)c1ccccc1NC(=O)c1cccc(NC(=O)C(C)C)c1,nt,0,-5,-23
CN(C)CCNC(=O)c1ccc2c(c1)N(Cc1ccc(F)cc1)CCS2,5,-8,65*,75*
Cc1ccc(NC(=O)Cc2cc(C(=O)O)c3ccccc3n2)c(C)c1,nt,-16,80*,78*
CC1CCC(C(C)C)C(OCC(O)CNC(C)(C)C)C1 (stereo not given),nt,-6,99*,106*
O=C(O)CCNS(=O)(=O)c1ccc2c(c1)CCCC2,nt,2,1,6
COc1ccc(S(=O)(=O)N(CC(=O)NCc2cccnc2)c2ccc(F)cc2)cc1OC,5,4,-3,-15
CC(C)NCC(O)COc1ccc(CCOCC2CC2)cc1 (stereo not given),1,-12,92*,96*
NNC(=S)Nc1c(Br)cc(F)cc1Br,nt,nt,-23,-10
CCCOc1ccccc1C1CC(=O)NC2=C1C(=O)CCC2 (stereo not given),4,-3,8,23
Cc1cccc(CCNS(=O)(=O)c2ccc(S(=O)(=O)N3CCC(C)CC3)cc2)c1,1,22*,-3,3
Cc1cc(C(=O)CCl)c(C)n1CCc1ccc(F)cc1,nt,-1,0,4
